Source: article PMC4479701 (mBio, 2015)
≈ marks a conversion by molar mass, not a printed value.

Experiments:
C. neoformans [1] = experiment: Synergism assay; type: cell-based
[2] = system: GlcCer synthesis in J774.16 cells; experiment: Labeling of mammalian cells with [3H]palmitate, TLC of GlcCer; type: cell-based, murine; settings: [3H]palmitate labeling, 6 h
How it was run: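 J774.16 macrophages (5 × 10^6 cells/ml) adhered for 14 h in six-well plates. They were exposed for 4 h to test compound at the concentrations used for the fungal labeling, then given 30 µCi/ml [3H]palmitic acid for a further 2 h.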

P. murina [3] = experiment: Murine pneumocystosis, corticosteroid-immunosuppressed; type: in vivo, mouse (C3H/HeN); settings: mice immunosuppressed with corticosteroids
How it was run: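 Corticosteroid-immunosuppressed mice were infected with P. murina by cohousing with seed mice for 2 weeks. […] Treatment lasted 13 days. Lung homogenate slides were stained with Diff-Quik for trophic forms and cresyl echt violet for asci.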

[4] = system: GlcCer synthesis in C. neoformans; experiment: In vivo labeling with [3H]palmitate, TLC of GlcCer; type: cell-based; settings: [3H]palmitate labeling
C. neoformans [5] = experiment: Mouse model of cryptococcosis, intravenous infection; type: in vivo, mouse (CBA/J); settings: 8 mice per group, vehicle 7.0 ± 1.1
[6] = system: sphingolipids of C. neoformans; experiment: Sphingolipid profiling by TLC and LC-MS; type: cell-based; settings: LC-MS; D0 data not shown
C. neoformans [7] = experiment: Mouse model of cryptococcosis, intranasal infection; type: in vivo, mouse (CBA/J); settings: 1.2 mg/kg/day i.p.
How it was run: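 Mice (10 per group) were infected by nasal inoculation of 20 µl containing 5 × 10^5 C. neoformans. Test compound was given i.p. at 1.2 mg/kg/day in 100 µl PBS with 0.4% DMSO, starting 2 h after inoculation. Survival followed up to 60 days. Organs of survivors were homogenized in 10 ml PBS, diluted serially 1:10, plated on YPD, and incubated at 30°C for 72 h for CFU.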

In vitro toxicity = type: cell-based, murine; settings: mouse, J774.16 macrophage cells
How it was run: (§1)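 J774.16 murine macrophages were kept in DMEM with 10% FBS and 1% pen-strep, and used until passage eight. At passage 7, 10^5 cells/well were allowed to adhere for 14 h. Test compound was then added at 0.1 to 100 µg/ml, with drug-free wells as controls. Incubation at 37°C, 5% CO2.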

J774 cells = experiment: In vitro toxicity; type: cell-based, murine
How it was run: as §1

P. murina [8] = experiment: Murine pneumocystosis, CD4-depleted; type: in vivo, mouse (C3H/HeN); settings: 1.25 mg/kg/day
How it was run: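 Twelve mice were CD4-depleted with 300 µg GK 1.5 antibody i.p. on days 1, 3 and 7. They were infected by exposure to P. murina-infected mice, then given 100 µg GK 1.5 i.p. weekly for 6 weeks. Treatment followed at 1.25 or 12.5 mg/kg/day for 14 days, with GK 1.5 continued; controls received vehicle.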

C. neoformans [9] = experiment: Transmission electron microscopy, intracellular vesicles; type: cell-based; settings: 4 µg/ml, 6 h; untreated 0.33 ± 0.36
C. albicans SC 5314 = experiment: Mouse model of invasive candidiasis; type: in vivo, mouse (CBA/J); settings: after 21 days of infection; 1.2 mg/kg/day i.p.; 8 mice per group
How it was run: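 Female CBA/J mice, 8 weeks old (8 per group), were infected i.v. with 100 µl containing 10^5 C. albicans SC-5314. Test compound was given i.p. at 1.2 mg/kg/day in 100 µl PBS with 0.4% DMSO immediately after inoculation; untreated mice received vehicle. Survival was monitored. Organs of survivors were homogenized in 10 ml PBS, diluted tenfold, and plated on YPD at 30°C for 72 h for CFU.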

Candida spp. = experiment: In vitro susceptibility; type: cell-based; settings: most Candida spp. examined
How it was run: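 Inoculum prepared per CLSI M27-A3. Plates incubated at 37°C with 5% CO2 for 24 to 96 h. MIC was the lowest concentration inhibiting 50% of growth versus the drug-free control. Minimum fungicidal concentration was also measured: serial dilutions from wells were plated on YPD agar, and MFC was the lowest concentration yielding three or fewer colonies (99% of inoculum killed).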

C. neoformans cells [10] = experiment: In vitro passages, development of resistance; type: cell-based; settings: 15 days of in vitro passages (120 generations), 10^6 cells/ml; data not shown
C. neoformans cells [11] = experiment: In vitro killing assay; type: cell-based
How it was run: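 An overnight C. neoformans culture was washed in PBS and resuspended in HEPES-buffered YNB, pH 7.4. 2 × 10^4 cells were exposed to 1, 2 or 4 µg/ml test compound in 10 ml (0.4% DMSO final), at 37°C, 5% CO2, on a rotary shaker at 200 rpm. Aliquots taken at time points were diluted, plated on YPD, incubated 72 h at 30°C, and CFU counted.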

[12] = In vivo toxicity, blood work; set-up: species or system mouse (CBA/J)
How it was run: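 Female CBA/J mice, 4 weeks old: five received 1.2 mg/kg/day test compound for 60 days, and three controls received a daily solvent injection. On day 60, blood was collected into one K2EDTA tube and one plain tube allowed to clot.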

Cryptococcus neoformans = experiment: In vitro susceptibility testing; type: cell-based; settings: Cryptococcus neoformans

SMILES: O=C(NN=Cc1ccc(O)c(Br)c1)c1cccc(Br)c1 [D0, 3-bromo-N′-(3-bromo-4-hydroxybenzylidene) benzohydrazide]
- interaction category (C. neoformans [1]; combined with caspofungin): additive (additive effect, FIC = 1)
- interaction category (C. neoformans [1]; combined with fluconazole): highly synergistic
- interaction category (C. neoformans [1]; combined with tunicamycin): additive (additive effect, FIC = 1)
- synthesis of mammalian GlcCer or other sphingolipids [2]: no significant changes
- toxicity (P. murina [3]): some toxicity
- synthesis of GlcCer [4]: significantly inhibited
- survival, days postinfection (C. neoformans [5]; 1.2 mg/kg/day i.p.): 10.5 ± 4.2 days
- levels of C18 hydroxyceramide and its desaturated and methylated forms [6]: decreased
- brain tissue burden (CFU) (C. neoformans [7]): eradication of fungal cells
- lung tissue burden (CFU) (C. neoformans [7]): decrease of fungal load
- mice surviving C. neoformans infection (C. neoformans [7]; up to 60 days, 10 mice per group): 70%
- EC50 at 48 h (In vitro toxicity): 50 µg/mL (≈ 126 µM)
- EC50/MIC80 selectivity index (J774 cells; J774 EC50 versus MIC): > 100
- selectivity index (EC50/MIC ratio) (J774 cells; macrophage cell line): > 50
- survival (P. murina [8]): significantly improved survival
- toxicity (P. murina [8]): no apparent signs of toxicity
- numbers of vesicles per square micrometer of cell surface area (C. neoformans [9]): 0.93 ± 0.54
- mice still alive (C. albicans SC 5314): 75%
- in vitro susceptibility (Candida spp.): resistant
- development of resistance (C. neoformans cells [10]): did not develop resistance
- type of killing (C. neoformans cells [11]; time-kill assay, 37°C, 5% CO2, pH 7.4): time-dependent killing
- dead cells (C. neoformans cells [11]; within 24 h): 100%
- all other blood parameters for liver and kidney function ([12]; after 60 days of treatment): normal
- tolerability in animals ([12]; mouse, in vivo): well tolerated

SMILES: C[C@@H]1[C@H](O)[C@@H](C)/C=C/C=C/C=C/C=C/C=C/C=C/C=C/[C@H](O[C@@H]2O[C@H](C)[C@@H](O)[C@H](N)[C@@H]2O)C[C@@H]2O[C@](O)(C[C@@H](O)C[C@@H](O)[C@H](O)CC[C@@H](O)C[C@@H](O)CC(=O)O[C@H]1C)C[C@H](O)[C@H]2C(=O)O [amphotericin B, reference compound]
- survival, days postinfection (C. neoformans [5]; 1.2 mg/kg/day i.p.): 23.5 ± 6.5 days

SMILES: OC(Cn1cncn1)(Cn1cncn1)c1ccc(F)cc1F [fluconazole, reference compound]
- MIC (Cryptococcus neoformans): > 64 µg/mL
- survival, days postinfection (C. neoformans [5]; 10 mg/kg/day i.p.): 10 ± 2 days
